Reference: publication PMC8385569 (JACC: Basic to Translational Science, 2021)

Experiments:
[1] = system: differentiated HL-60 cells; assay: Chemotaxis assay; format: cell-based, human
Outline: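 In vitro chemotaxis toward test compound was measured in differentiated HL-60 cells: parental, FPR1-deficient and FPR2 KO lines. EC50 came from a nonlinear concentration-response curve.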

[2] = system: mouse myocardial infarction (permanent LAD ligation); assay: Mouse MI early short-term treatment, histology and in situ hybridization; format: in vivo; details: 3 mg/kg, 3 days post MI
Outline: (§1)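 Male C57BL/6 mice, 10-12 weeks old, had the LAD permanently occluded by suture under ketamine/xylazine anesthesia and isoflurane ventilation. Test compound, 3 mg/kg, was given by oral gavage once daily, starting 24 hours post MI. Hearts were analyzed about 3 days after occlusion.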

human FPR1 = target: T1, human FPR1 (Homo sapiens, UniProt P21462); assay: BRET biosensor signaling, HEK293 cells expressing human FPR1; format: cell-based
T1 sequence (P21462 1-350): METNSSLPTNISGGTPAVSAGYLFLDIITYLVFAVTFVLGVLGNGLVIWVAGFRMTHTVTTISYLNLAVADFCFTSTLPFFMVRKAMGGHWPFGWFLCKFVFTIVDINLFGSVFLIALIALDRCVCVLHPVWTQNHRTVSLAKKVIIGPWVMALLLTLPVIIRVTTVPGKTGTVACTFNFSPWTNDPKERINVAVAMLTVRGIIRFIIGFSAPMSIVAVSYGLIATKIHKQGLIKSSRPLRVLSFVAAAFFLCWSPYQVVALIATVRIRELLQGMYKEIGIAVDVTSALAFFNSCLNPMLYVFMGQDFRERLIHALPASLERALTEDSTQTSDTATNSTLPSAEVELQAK

[3] = system: isolated human whole blood; assay: Human blood assay, cytokine and FPR2 mRNA expression; format: cell-based; details: for increase in IL-10 mRNA levels / increase in MCP-1 mRNA versus control: isolated human whole blood; for increase in IL-10 mRNA levels: average
[4] = system: rat myocardial infarction (permanent coronary artery occlusion); assay: Rat MI 5 days, immunohistochemistry of peri-infarct zone; format: in vivo; details: 1 mg/kg, 5 days post-artery ligation
[5] = system: rat myocardial infarction (permanent coronary artery occlusion); assay: Rat MI permanent coronary artery occlusion, 6 weeks; format: in vivo; details: 1 mg/kg once per day
Outline: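 Male Sprague Dawley rats, 6-7 weeks old, had permanent coronary artery occlusion by suture under ketamine/xylazine and isoflurane anesthesia. They received test compound at 1 mg/kg once daily for 6 weeks. LV volumes were measured by echocardiography. Terminally, under isoflurane, a 2.5-F conductance catheter was placed in the LV via right carotid cutdown, with parallel-conductance correction.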

[6] = system: BioGel-elicited peritoneal macrophages; assay: Zymosan phagocytosis assay; format: cell-based, mouse
[7] = system: mouse permanent coronary artery occlusion model; assay: Mouse MI 28-day treatment, survival and histomorphometry; format: in vivo
human FPR2 = target: T2, human FPR2 (Homo sapiens, UniProt P25090); assay: BRET biosensor signaling, HEK293 cells expressing human FPR2; format: cell-based; details: Gαi1, Gαi2, Gαi3, GαoA, GαoB biosensors; FPR2 relative to FPR1
T2 sequence (P25090 1-351): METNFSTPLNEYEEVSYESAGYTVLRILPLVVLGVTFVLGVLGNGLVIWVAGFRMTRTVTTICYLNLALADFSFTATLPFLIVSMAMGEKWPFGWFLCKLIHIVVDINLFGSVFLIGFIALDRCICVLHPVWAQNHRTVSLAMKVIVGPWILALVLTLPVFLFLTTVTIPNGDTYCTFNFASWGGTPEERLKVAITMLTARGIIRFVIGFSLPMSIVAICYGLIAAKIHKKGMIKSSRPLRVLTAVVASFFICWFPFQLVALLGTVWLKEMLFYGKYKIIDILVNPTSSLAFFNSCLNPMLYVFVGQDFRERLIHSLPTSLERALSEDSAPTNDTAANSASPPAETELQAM
Outline: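 HEK293 cells transiently expressed human FPR1 or FPR2 with Gαi1, Gαi2, Gαi3, GαoA or GαoB BRET biosensors, and test compound was titrated. EC50 came from a nonlinear concentration-response curve fit. Selectivity ratio was FPR2 EC50/FPR1 EC50.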

[8] = system: mouse myocardial infarction (permanent LAD ligation); assay: Mouse MI early short-term treatment, cardiac flow cytometry; format: in vivo; details: 3 mg/kg, 3 days post MI, mouse heart
Outline: as §1

[9] = system: rat myocardial ischemia-reperfusion injury; assay: Rat ischemia-reperfusion study, 6 weeks; format: in vivo; details: 1 mg/kg, rat I/R
Outline: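 Male Sprague Dawley rats, 6-7 weeks old, underwent coronary ischemia-reperfusion and received test compound at 1 mg/kg for 6 weeks. Hearts were arrested in diastole, removed and mounted on a modified Langendorff apparatus. Passive LV pressure-volume relationships were recorded ex vivo.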

[10] = system: isolated human neutrophils; assay: Apoptosis assay of isolated human neutrophils activated with SAA; format: cell-based; details: co-incubation with BMS-986235 and SAA, relative to SAA-only treatment
HL-60 cells = assay: Oxidative burst assay; format: cell-based, human
[11] = system: noninfarcted rats challenged with LPS; assay: Acute LPS challenge in rat, IL-10; format: in vivo; details: 1 mg/kg
Outline: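 Adult male Sprague Dawley rats, 6-7 weeks old, without infarction, were dosed with test compound at 1 mg/kg and challenged with LPS. The read-out was IL-10 induction. Blood compound levels were taken 1.5 to 3 hours after dosing.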

Compound: COc1cc(F)c([C@@H]2CNC(=O)[C@H]2NC(=O)Nc2ccccc2)c(F)c1 [BMS-986235, 1-((3S,4R)-4-(2,6-difluoro-4-methoxyphenyl)-2-oxopyrrolidin-3-yl)-3-phenylurea]
- concentrations at which chemotaxis attenuation was observed ([1]; HL-60 FPR1 KO, bell-shaped response): > 120 nM
- enhancement in chemotaxis ([1]; HL-60 FPR2 KO line): no enhancement
- arginase-1 mRNA within peri-infarct border zone, fold vs vehicle [2]: +6.4 fold
- BRET signal for Gα12 and Gα13 (human FPR1): minimal to no increase
- increase in IL-10 mRNA levels ([3]; 0.1 μM): 3 fold
- increase in MCP-1 mRNA versus control ([3]; 1 μM): 28 fold
- increase in MCP-1 mRNA versus control ([3]; 10 μM): 54 fold
- increase in IL-10 mRNA levels ([3]; 10 μM): 6 fold
- induction of FPR2 mRNA ([3]; any concentration (0.01-10 µM)): no significant induction
- induction of IL-6 mRNA ([3]; any concentration (0.01-10 µM)): no significant induction
- induction of IL-8 mRNA ([3]; any concentration (0.01-10 µM)): no significant induction
- induction of TNFα mRNA ([3]; any concentration (0.01-10 µM)): no significant induction
- myocardial CD206 levels at peri-infarct zone versus vehicle [4]: relative increases
- myocardial IL-10 levels at peri-infarct zone versus vehicle [4]: relative increases
- Infarct Wall Thickness, change vs vehicle [5]: +38%
- LV End Diastolic Volume (echocardiography), change vs vehicle [5]: -26%
- LV End Systolic Volume (echocardiography), change vs vehicle [5]: -29%
- Scar Area, change vs vehicle [5]: -26%
- phagocytosis response above control macrophages ([6]; FPR2 KO-derived peritoneal macrophages): minimal response
- Ymax zymosan phagocytosis ([6]; WT-derived peritoneal macrophages): ~100%
- mortality over the 4 week study ([7]; 3 mg/kg once a day oral): significant reduction
- reduction of infarct scar size relative to vehicle ([7]; 3 mg/kg, 4 weeks of treatment): ~55%
- selectivity ratios (FPR2 EC50/FPR1 EC50) (human FPR2): 164- to 614 fold
- number of total macrophages relative to vehicle [8]: unchanged
- ex vivo LV pressure-volume curve vs vehicle [9]: left shifted
- reduction of LV volume at end-diastole [9]: 26%
- reduction of LV volume at end-systole [9]: 42%
- transmural thickness of the infarct wall relative to vehicle [9]: without altering
- viable myocardium at the distal end of the MI [9]: trend toward increased
- % Viable Myocardium across infarct wall, increase vs vehicle ([9]; Mid MI region): 31%
- % Viable Myocardium across infarct wall, increase vs vehicle ([9]; Proximal MI region): 31%
- reduction of percentage of viable neutrophils [10]: 12%
- Ymax oxidative burst (HL-60 cells; HL-60 FPR1 KO line): 38%
- oxidative burst activity (HL-60 cells; HL-60 FPR2 KO line): abolished
- Ymax oxidative burst (HL-60 cells; HL-60 cells expressing both receptors): 97%
- EC50 (HL-60 cells; Homo sapiens, HL-60, read-out: EC50 oxidative burst): 130 nM
- IL-10 induction [11]: efficacious dose
